Source: ChEMBL document CHEMBL4715736, “Identification of anticancer agents based on the thieno[2,3-b]pyridine and 1H-pyrazole molecular scaffolds” (2016)

Key:
Assay type in all cases: functional
[1] = test system: SR; experiment: Growth inhibition of human SR cells assessed as cell growth at 0.01 uM incubated for 48 hrs by sulforhodamine B assay relative to control; details: read-out: Activity
[2] = test system: NCI-H460; experiment: Growth inhibition of human NCI-H460 cells assessed as cell growth at 0.01 uM incubated for 48 hrs by sulforhodamine B assay relative to control; details: read-out: Activity
[3] = test system: SNB-19; experiment: Growth inhibition of human SNB-19 cells assessed as cell growth at 0.01 uM incubated for 48 hrs by sulforhodamine B assay relative to control; details: read-out: Activity
[4] = test system: K562; experiment: Growth inhibition of human K562 cells assessed as cell growth at 0.1 uM incubated for 48 hrs by sulforhodamine B assay relative to control; details: read-out: Activity
[5] = test system: SF-268; experiment: Growth inhibition of human SF-268 cells assessed as cell growth at 0.1 uM incubated for 48 hrs by sulforhodamine B assay relative to control; details: read-out: Activity
[6] = test system: IGROV-1; experiment: Growth inhibition of human IGROV-1 cells assessed as cell growth at 0.1 uM incubated for 48 hrs by sulforhodamine B assay relative to control; details: read-out: Activity
[7] = test system: ACHN; experiment: Growth inhibition of human ACHN cells assessed as cell growth at 0.1 uM incubated for 48 hrs by sulforhodamine B assay relative to control; details: read-out: Activity
[8] = test system: Hs-578T; experiment: Growth inhibition of human Hs-578T cells assessed as cell growth at 0.1 uM incubated for 48 hrs by sulforhodamine B assay relative to control; details: read-out: Activity
[9] = test system: RPMI-8226; experiment: Growth inhibition of human RPMI-8226 cells assessed as cell growth at 1 uM incubated for 48 hrs by sulforhodamine B assay relative to control; details: read-out: Activity
[10] = test system: HCT-15; experiment: Growth inhibition of human HCT-15 cells assessed as cell growth at 1 uM incubated for 48 hrs by sulforhodamine B assay relative to control; details: read-out: Activity
[11] = test system: SW-620; experiment: Growth inhibition of human SW-620 cells assessed as cell growth at 1 uM incubated for 48 hrs by sulforhodamine B assay relative to control; details: read-out: Activity
[12] = test system: M14; experiment: Growth inhibition of human M14 cells assessed as cell growth at 1 uM incubated for 48 hrs by sulforhodamine B assay relative to control; details: read-out: Activity
[13] = test system: MDA-MB-435; experiment: Growth inhibition of human MDA-MB-435 cells assessed as cell growth at 1 uM incubated for 48 hrs by sulforhodamine B assay relative to control; details: read-out: Activity
[14] = test system: OVCAR-8; experiment: Growth inhibition of human OVCAR-8 cells assessed as cell growth at 1 uM incubated for 48 hrs by sulforhodamine B assay relative to control; details: read-out: Activity
[15] = test system: RXF 393; experiment: Growth inhibition of human RXF 393 cells assessed as cell growth at 1 uM incubated for 48 hrs by sulforhodamine B assay relative to control; details: read-out: Activity
[16] = test system: BT-549; experiment: Growth inhibition of human BT-549 cells assessed as cell growth at 1 uM incubated for 48 hrs by sulforhodamine B assay relative to control; details: read-out: Activity
[17] = test system: A549; experiment: Growth inhibition of human A549/ATCC cells assessed as cell growth at 100 uM incubated for 48 hrs by sulforhodamine B assay relative to control; details: read-out: Activity
Summary of the method: (§1)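 NCI Developmental Therapeutics Program NCI60 panel. Compounds that were active in the 10 µM one-dose screen went on to dose–response testing. Growth at each concentration is expressed relative to untreated control (100%). GI50 (concentration giving 50% of maximal inhibition of proliferation) and TGI (concentration giving total growth inhibition) were derived from the curves.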

[18] = test system: HCT-15; experiment: Growth inhibition of human HCT-15 cells assessed as cell growth at 100 uM incubated for 48 hrs by sulforhodamine B assay relative to control; details: read-out: Activity
[19] = test system: SNB-19; experiment: Growth inhibition of human SNB-19 cells assessed as cell growth at 100 uM incubated for 48 hrs by sulforhodamine B assay relative to control; details: read-out: Activity
[20] = test system: SNB-75; experiment: Growth inhibition of human SNB-75 cells assessed as cell growth at 100 uM incubated for 48 hrs by sulforhodamine B assay relative to control; details: read-out: Activity
[21] = test system: MDA-MB-435; experiment: Growth inhibition of human MDA-MB-435 cells assessed as cell growth at 100 uM incubated for 48 hrs by sulforhodamine B assay relative to control; details: read-out: Activity
[22] = test system: OVCAR-3; experiment: Growth inhibition of human OVCAR-3 cells assessed as cell growth at 100 uM incubated for 48 hrs by sulforhodamine B assay relative to control; details: read-out: Activity
[23] = test system: SN12C; experiment: Growth inhibition of human SN12C cells assessed as cell growth at 100 uM incubated for 48 hrs by sulforhodamine B assay relative to control; details: read-out: Activity
[24] = test system: MDA-MB-468; experiment: Growth inhibition of human MDA-MB-468 cells assessed as cell growth at 100 uM incubated for 48 hrs by sulforhodamine B assay relative to control; details: read-out: Activity
[25] = test system: SR; experiment: Growth inhibition of human SR cells incubated for 48 hrs by sulforhodamine B assay
Summary of the method: (§2)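 NCI DTP 60-line human tumour panel. Dose-response curves were run only for ligands active in the initial 10 µM screen. GI50 (concentration giving 50% of maximal inhibition of proliferation) and TGI (concentration giving total growth inhibition) were derived from these curves.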

[26] = test system: A549; experiment: Growth inhibition of human A549/ATCC cells incubated for 48 hrs by sulforhodamine B assay; summary of the method: as §1
[27] = test system: COLO 205; experiment: Growth inhibition of human COLO 205 cells incubated for 48 hrs by sulforhodamine B assay; summary of the method: as §1
[28] = test system: KM12; experiment: Growth inhibition of human KM12 cells incubated for 48 hrs by sulforhodamine B assay
Summary of the method: (§3)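 NCI60 panel at the NCI Developmental Therapeutics Program. Only compounds active in the 10 µM screen went to dose-response testing. GI50, the concentration giving 50% of maximal inhibition of proliferation, and TGI, the concentration giving total growth inhibition, were derived from the dose-response curves.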

[29] = test system: SK-MEL-2; experiment: Growth inhibition of human SK-MEL-2 cells incubated for 48 hrs by sulforhodamine B assay; summary of the method: as §2
[30] = test system: ACHN; experiment: Growth inhibition of human ACHN cells incubated for 48 hrs by sulforhodamine B assay; summary of the method: as §1
[31] = test system: CAKI-1; experiment: Growth inhibition of human CAKI-1 cells incubated for 48 hrs by sulforhodamine B assay; summary of the method: as §1
[32] = test system: DU-145; experiment: Growth inhibition of human DU-145 cells incubated for 48 hrs by sulforhodamine B assay; summary of the method: as §1
[33] = test system: MCF7; experiment: Growth inhibition of human MCF7 cells incubated for 48 hrs by sulforhodamine B assay; summary of the method: as §3
[34] = read-out: LC50 (the source's name)

`CCc1ccccc1NC(=O)c1sc2nc3c(cc2c1N)C(=O)CCC3` was tested, and the growth at 0.01 µM [1] was 100%, the growth at 0.01 µM [2] was 100% and the growth at 0.01 µM [3] was 91%. It also gave a growth at 0.1 µM [4] of 63%, a growth at 0.1 µM [5] of 93% and a growth at 0.1 µM [6] of 102%. The growth at 0.1 µM [7] was 92%, the growth at 0.1 µM [8] was 80% and the growth at 1 µM [9] was 41%. For the same molecule, the growth at 1 µM [10] was 30%, the growth at 1 µM [11] was 18% and the growth at 1 µM [12] was 17%. For the same molecule, the growth at 1 µM [13] was -53%, the growth at 1 µM [14] was 60% and the growth at 1 µM [15] was -8%. For the same molecule, the growth at 1 µM [16] was 50%, the growth at 100 µM [17] was 12% and the growth at 100 µM [18] was 19%. It also gave a growth at 100 µM [19] of 11%, a growth at 100 µM [20] of -19% and a growth at 100 µM [21] of -48%. For the same molecule, the growth at 100 µM [22] was -36%, the growth at 100 µM [23] was 22% and the growth at 100 µM [24] was -8%. For the same molecule, the GI50 [25] was 0.406 µM, the LC50 [25] was > 100 µM and the TGI [25] was > 100 µM. The GI50 [26] was 0.595 µM, the TGI [26] was > 100 µM and the CC50 [26, 34] was > 100 µM. For the same molecule, the GI50 [27] was 0.252 µM, the LC50 (concentration killing 50% of cells) [27] was > 100 µM and the TGI [27] was 19.8 µM. The GI50 [28] was 0.402 µM, the LC50 [28] was > 100 µM and the TGI [28] was > 100 µM. For the same molecule, the LC50 [29] was > 100 µM, the TGI [29] was > 100 µM and the GI50 [30] was 0.0188 µM. For the same molecule, the TGI [30] was > 100 µM, the CC50 [30, 34] was > 100 µM and the GI50 [31] was 0.504 µM. For the same molecule, the TGI [31] was > 100 µM, the CC50 [31, 34] was > 100 µM and the GI50 [32] was 0.499 µM. The TGI [32] was > 100 µM, the CC50 [32, 34] was > 100 µM and the GI50 [33] was 0.312 µM. The TGI [33] was > 100 µM and the CC50 [33, 34] was > 100 µM.
